From PubChem BioAssay
SENP1 FRET inh – inhibitors of human SENP1 SUMO protease catalytic domain. inhibition, % at 10 µM. recombinant SENP1 catalytic domain, CyPet-SUMO1-YPet FRET cleavage. 360,000 compounds, 0.21% hits. AID 624204. Q9P0U3;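 active = inhibition at least 30% at 10 µM, raw YFP signal under a set limit, fluorescence ratio 0.5 to 1.5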;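 also: 0% = enzyme with DMSO and 100% = no enzyme wells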
Target sequence (Q9P0U3 419-644 limits assumed): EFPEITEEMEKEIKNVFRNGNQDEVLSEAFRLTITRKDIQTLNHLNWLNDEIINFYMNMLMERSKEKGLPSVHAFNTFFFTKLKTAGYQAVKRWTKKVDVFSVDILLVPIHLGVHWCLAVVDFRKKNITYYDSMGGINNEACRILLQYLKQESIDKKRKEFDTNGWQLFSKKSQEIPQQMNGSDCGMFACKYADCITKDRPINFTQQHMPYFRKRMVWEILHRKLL
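Controls: no-enzyme wells low, DMSO-plus-enzyme wells high control. Test system: human recombinant His6-tagged SENP1 catalytic domain enzyme. Reagent: SFCypet-SUMO1-SFYpet FRET protein substrate, 25 nM final. Doses: one dose per compound, 10 µM, 0.5% DMSO. Detection: FRET, CFP and YFP emission. Timing: 50 min reaction at room temperature.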
ADAM10 inh – inhibits human ADAM10; O14672; recombinant ADAM10, EDANS/DABCYL FRET peptide cleavage, 3 h; inhibition, % at 7 µM; 370,000 compounds, 0.62% hits;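 active = inhibition above a per-campaign cutoff equal to the mean of compounds falling between control-based bounds plus 3 SD, cut at about 20% in these data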;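 also: 0% = DMSO wells while the 100% control is not disclosed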
ADAM17 inh – ADAM17 inhibition, QFRET primary screen; inhibition, % at 6.95 µM; AID 720648; P78536; recombinant ADAM17, EDANS/DABCYL FRET peptide cleavage; 370,000 compounds, 0.83% hits;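 active = inhibition above the mean of compounds lying between control limits plus 3 SD, set per campaign, cut at about 8.5% in these data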;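 also: 0% = DMSO-only wells as the low control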
FAS TE block – inhibitors of human fatty acid synthase thioesterase domain; P49327; 360,000 compounds, 0.67% hits; inhibition, % at 15 µM; recombinant FAS-TE, OMFH fluorogenic substrate, fluorescence endpoint;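 active = compounds whose normalised, plate-corrected inhibition of enzyme fluorescence in the single-dose primary screen is 50% or more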;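 also: 0% = DMSO with enzyme and 100% = substrate without enzyme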
FAS-TE inh conf – confirmation of human fatty acid synthase thioesterase inhibitors. shares compounds with FAS TE block. recombinant FAS-TE, OMFH fluorogenic substrate, fluorescence. inhibition, % at 15 µM. 2,300 compounds, 45% hits;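 active = compounds inhibiting the enzyme by at least 50% at 15 µM in any one of the replicates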;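 also: 0% = enzyme with DMSO only and 100% = wells lacking enzyme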
* marks the source's active call; other numbers are inactive results; · = no result shown. The list is not random: actives were taken first. Their share in the collection is about 1.9%.

SMILES	SENP1 FRET inh	ADAM10 inh	ADAM17 inh	FAS TE block	FAS-TE inh conf
O=c1[nH]c2ccccc2n1C1CCN(C(c2cccc3ccccc23)c2nnnn2-c2ccc3c(c2)OCCO3)CC1 (centres undefined)	1	13	5	72*	14
CN1CCN(c2ccc([N+](=O)[O-])c3no[n+]([O-])c23)CC1	84*	1	3	-12	·
CCOC(=O)[C@]12Cc3cc(C)ccc3[C@H]1N(C1CCCCC1)C(=O)c1ccccc12	-1	6	4	82*	33*
O=c1[nH]c2ccccc2n1C1CCN(C(CCc2ccccc2)c2nnnn2C2CCCCC2)CC1 (centres undefined)	3	-6	-3	55*	19
O=C(COc1ccc2ccccc2c1)N1CCN(Cc2c[nH]c3ccccc23)CC1	1	2	8.7*	4	·
COc1ccc(C(c2nnnn2-c2ccc3c(c2)OCCO3)N2CCC3(CC2)C(=O)NCN3c2ccccc2)cc1 (centres undefined)	1	15	5	63*	-2
COc1ccc(Cn2c(N)c(C(=O)NCc3ccco3)c3nc4ccccc4nc32)cc1OC	7	-444	-178	19	·
O=[N+]([O-])c1cccc(CN2CC=C(c3ccc(F)cc3)CC2)c1	2	-3	1	57*	53*
Cc1cccc(C)c1-n1nnnc1C(C1CC1)N1CCC(n2c(=O)[nH]c3ccccc32)CC1 (centres undefined)	2	1	-1	12	·
C/C(=N\N1CCCCC1c1cccnc1)c1c(O)n(C2CCCCC2)c(=S)[nH]c1=O (centres undefined)	-15	11	4	70*	10
C=C1[C@@H](C)C2[C@H](Cc3ccccc3)NC(=O)[C@]23[C@H](OC(C)=O)/C=C/[C@@](C)(O)C(=O)[C@@H](C)C/C=C/[C@H]3[C@@H]1O (some centres undefined)	·	-1	0	·	·
CCN(CCCl)c1cc(CN(C)C)cc(NC(=O)c2ccc(C(=O)Nc3cc(CN(C)C)cc(N(CC)CCCl)c3)cc2)c1	1	-10	-6	51*	45
COc1cccc(NC2=NCCS2)c1	·	-4	-5	·	·
COc1ccc(-c2nn(CCC#N)cc2C(=O)Nc2ccc(C(C)=O)cc2)cc1[N+](=O)[O-]	-2	1	0	85*	91*
O=C1NCN(c2ccccc2)C12CCN(C(c1cccc3ccccc13)c1nnnn1C1CCCCC1)CC2 (centres undefined)	3	4	8	23	·
CC(C)(C)n1nnnc1C(C1CC1)N1CCC(n2c(=O)[nH]c3ccccc32)CC1 (centres undefined)	3	-6	-4	-4	·
CCOC(=O)[C@]12Cc3ccc(C)cc3[C@H]1N(C1CCCCC1)C(=O)c1cc(OC)ccc12	-2	-3	1	77*	28*
N#Cc1ccc2nc(-c3ccc(CN4CCC(n5c(=O)[nH]c6ccccc65)CC4)cc3)c(-c3ccccc3)nc2c1	5	-33	-3	93*	7
CC(C)C(C(=O)NC(C)(C)C)N1C(=O)CN=C(c2ccccc2)c2ccccc21 (centres undefined)	·	9	3	·	·
Cc1cc(N2CCNC[C@H]2C)ccc1N1CC[C@H](O)C1	·	-9	-2	·	·
Oc1c(Br)c(Br)c(Br)c(Br)c1Br	-1	·	·	60*	72*
O=C1NCN(c2ccccc2)C12CCN(C(c1cccc3ccccc13)c1nnnn1C1CCCC1)CC2 (centres undefined)	-1	-8	0	77*	19
Cc1ccccc1C(=O)NCCN1CCC2(CC1)C(=O)NCN2c1ccccc1	·	-12	-6	·	·
O=C(C1CC(c2ccc(Cl)c(Cl)c2)=NO1)N1CCC2(CC1)OCCO2 (centres undefined)	1	-7	0	57*	66*
CN1C(=O)/C(=C\c2ccc(N3CCCCCC3)cc2)C(=O)NC1=S	-21	4	-4	-7	·
SMILES	SENP1 FRET inh	ADAM10 inh	ADAM17 inh	FAS TE block	FAS-TE inh conf
CN1C(=O)/C(=C/c2ccc(N3CCCCCC3)o2)C(=O)NC1=S	81*	6	2	-7	·
CCCCCN1C(=O)c2cc(OC)ccc2[C@@]2(C(=O)OCC)Cc3cc(OC)ccc3[C@@H]12	0	1	5	52*	40
C=C(C=O)CC1CC(O)[C@]2(C)OC3CC4OC5C[C@]6(C)O[C@]7(C)CCC8OC9C[C@]%10(C)OC%11C(C)=CC(=O)OC%11CC%10OC9C[C@@H](C)C8OC7CC6O[C@]5(C)C/C=C\C4OC3CC2O1 (some centres undefined)	·	-4	-3	·	·
CCN1/C(=C/C=C/C2=[N+](CC)c3ccccc3C2(C)C)C(C)(C)c2ccccc21	77*	9	3	-138	·
COC(=O)C1=C(c2ccc(-c3ccccc3)c(F)c2)C[C@@H]2CC[C@H]1N2C(=O)NC1Cc2ccccc2C1	2	3	-1	53*	33
COC(=O)C1=C[C@H]([C@@H](C)[C@H](OC)c2ccccc2Br)[C@@H]2[C@H]1c1ccccc1N2C	·	3	3	·	·
O=C(COc1ccc(Br)cc1)N1CCN(Cc2c[nH]c3ccccc23)CC1	0	-8	-1	10	·
Cc1cccc(C)c1-n1nnnc1C(c1cccc2ccccc12)N1CCC(n2c(=O)[nH]c3ccccc32)CC1 (centres undefined)	3	-16	-4	86*	17
Cc1nc2c(=O)n(C)c(=O)nc-2n(C)n1	49*	7	3	8	·
O=C(NCCN1CCC2(CC1)C(=O)NCN2c1ccccc1)c1ccccc1F	·	1	0	·	·
O=C(NC(CCC(O)CO)P(=O)(Oc1ccccc1)Oc1ccccc1)OCc1ccccc1 (centres undefined)	·	3	0	·	·
CCOC(=O)[C@]12Cc3c(cc(OC)c(OC)c3OC)[C@H]1N(C1CCCCC1)C(=O)c1ccccc12	-2	-11	-3	81*	62*
COc1ccc(C(c2nnnn2-c2ccc(OC)cc2)N2CCC(n3c(=O)[nH]c4ccccc43)CC2)cc1 (centres undefined)	2	15	5	25	·
COc1ccc(OC)c(NP(=O)(Oc2ccc(Cl)cc2)Oc2ccc(Cl)cc2)c1	1	4	1	-13	·
Cc1cccc(C)c1-n1nnnc1C(c1cccs1)N1CCC(n2c(=O)[nH]c3ccccc32)CC1 (centres undefined)	2	11	0	36	·
COC(=O)C1=C(c2ccc(F)cc2OCc2ccccc2)C[C@@H]2CC[C@H]1N2C(=O)NC1Cc2ccccc2C1	0	17	10*	31	·
O=c1[nH]c2ccccc2n1C1CCN(C(c2cc3ccccc3o2)c2nnnn2-c2ccc3c(c2)OCCO3)CC1 (centres undefined)	-3	6	2	66*	13
CC(C)(C)NC(=O)C1CN=C(c2ccccc2)c2cc(Cl)ccc2N1C(=O)C1CCC1 (centres undefined)	·	-3	-1	·	·
Oc1c(Br)cc(Br)cc1Br	0	-7	-2	0	·
CCOC(=O)[C@]12Cc3cc(C)ccc3[C@H]1N(CCC(=O)OC)C(=O)c1ccccc12	2	2	-1	42	·
